Bioassay records from PubChem BioAssay.
Hits are enriched below; roughly 2.9% of the tested compounds scored in any of these assays.
NS3 helicase inh – inhibitors of Hepatitis C virus NS3 helicase | NS3 helicase DNA unwinding, Cy5 molecular beacon fluorescence | inhibition, % at 10.9 µM | actives 0.56% (n = 290,000) | AID 1800;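 active = inhibition above the mean of all tested compounds plus 3 SD, set per campaign, cut at about 35% in these data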;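 also: 0% = DMSO wells and 100% = thioflavine S control wells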
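System: NS3 helicase fragment of HCV / Schedule: 1 h at 25 °C / Control set: DMSO alone as 0% and 110 µM thioflavine S as 100% / Reagent: Cy5/quencher beacon DNA duplex and ATP to start / Technique: Cy5 fluorescence / Replication: singlicate / Evaluation: % inhibition of end-to-start signal ratio versus controls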
A3A deaminase – blocks human APOBEC3A ssDNA deamination; inhibition, % at 20 µM; actives 0.41% (n = 330,000); recombinant A3A, FAM/TAMRA ssDNA deamination fluorescence; P31941; AID 493011;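 active = at least 40% inhibition at 20 µM here, with at most 30% in a related deaminase screen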;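 also: plate controls were A3A with DMSO for no effect and wells lacking A3A enzyme for full effect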
Target sequence (P31941 whole entry, looked up): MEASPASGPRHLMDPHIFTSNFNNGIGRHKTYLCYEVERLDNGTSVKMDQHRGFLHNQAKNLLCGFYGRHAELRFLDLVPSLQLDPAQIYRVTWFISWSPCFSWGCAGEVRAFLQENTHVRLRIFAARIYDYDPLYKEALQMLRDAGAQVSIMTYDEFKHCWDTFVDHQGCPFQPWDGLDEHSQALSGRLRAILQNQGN
PRMT1 FP inh – blocks human protein arginine methyltransferase 1. Q99873. actives 1.3% (n = 370,000). inhibition, % at 2.79 µM. recombinant PRMT1, activity-based probe fluorescence polarization;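 active = inhibition above about 21% made by adding two undisclosed values, limit read from the data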
HCV core dimer – blocks dimerization of HCV core protein | inhibition, % at 5 µM | actives 0.33% (n = 300,000) | TR-FRET GST/Flag-core106 dimerization, 1536-well;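 active = inhibition above the mean of all tested compounds plus 3 SD, set per screening campaign, cut at about 45% in these data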
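test system = GST/Flag-tagged HCV core106 proteins | probe or stimulus = Eu donor and XL665 acceptor anti-tag antibodies | times = compound-protein-antibody incubation 4 h at 22.5 °C | signal = TR-FRET, excitation 340 nm, emission 617 and 671 nm | measure = percent inhibition of core106 dimerization signal | controls = wells lacking GST-core106 and wells with excess unlabelled core106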
APOBEC3G inh – blocks human APOBEC3G single-stranded DNA deamination. Q9HC16. recombinant A3G, ssDNA deamination FAM/TAMRA fluorescence. inhibition, % at 20 µM. actives 0.28% (n = 330,000);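 active = inhibition of at least 40% at 20 µM, with no more than 30% in the related APOBEC3A deaminase screen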;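 also: plate controls were DMSO wells with A3G for no effect and wells lacking A3G enzyme for full effect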
Target sequence (Q9HC16 whole entry, looked up): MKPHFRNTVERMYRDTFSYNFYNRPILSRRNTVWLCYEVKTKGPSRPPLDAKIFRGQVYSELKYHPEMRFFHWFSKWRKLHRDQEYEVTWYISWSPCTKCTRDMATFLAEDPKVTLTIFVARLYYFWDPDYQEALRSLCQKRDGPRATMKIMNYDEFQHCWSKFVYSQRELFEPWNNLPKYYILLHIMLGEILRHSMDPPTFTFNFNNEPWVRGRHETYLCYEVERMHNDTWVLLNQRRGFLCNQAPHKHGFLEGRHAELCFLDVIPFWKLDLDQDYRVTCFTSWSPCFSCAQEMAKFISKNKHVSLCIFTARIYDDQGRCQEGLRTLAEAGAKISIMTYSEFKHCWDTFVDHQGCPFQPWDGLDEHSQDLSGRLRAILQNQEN
ABHD5-PLIN5 inh – blocks binding of human ABHD5 to perilipin-5; inhibition, % at 4 µM; Split G. princeps luciferase complementation, luminescence, 4 h; actives 0.78% (n = 360,000); Q00G26+Q8WTS1; AID 602281;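 active = inhibition above the mean inhibition across every tested compound plus 3 SD, cut at about 22% in these data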;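 also: 0% = DMSO only wells and the 100% control is not disclosed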
ABHD5-PLIN5 conf – confirmation of human ABHD5-PLIN5 interaction inhibitors; shares compounds with ABHD5-PLIN5 inh; biochemical ABHD5-PLIN5 interaction, luminescence; inhibition, % at 4 µM; actives 67% (n = 2,200); AID 651612; in the data active = inhibition above about 23%;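 also: 0% = DMSO vehicle wells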
HNF4 counter – HNF4 split-luciferase signal hit, counter-screen | shares compounds with ABHD5-PLIN5 inh | HNF4 dimerization, luminescence, biochemical | inhibition, % at 4 µM | actives 77% (n = 2,200) | AID 651674;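 active = mean inhibition across replicate wells exceeding the computed hit threshold, cut at about 13% in these data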;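 also: light from luciferase halves that rejoin when HNF4 fusion proteins dimerize; 0% = DMSO only wells and the 100% control is not given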
Starred values were filed as active, the others as inactive; nt = not tested or not shown.

SMILES	NS3 helicase inh	A3A deaminase	PRMT1 FP inh	HCV core dimer	APOBEC3G inh	ABHD5-PLIN5 inh	ABHD5-PLIN5 conf	HNF4 counter
CN(C)/C=C(/C(=O)c1ccc(Cl)c(Cl)c1)S(C)(=O)=O	1	-2	3	-2	-4	2	nt	nt
CC(=O)Nc1ccc(S(=O)(=O)NCC(=O)OCC(=O)N2CC(C)OC(C)C2)cc1 (centres undefined)	nt	-2	1	nt	-6	7	nt	nt
Cc1cccc(NC(=S)N(CCCN2CCOCC2)Cc2cn(C)c3ccccc23)c1	-6	-9	1	0	-5	23*	1	-2
CCCc1nnc(NC(=O)c2nc(S(=O)(=O)Cc3cccc(C)c3)ncc2Cl)s1	7	-5	9	12	-5	28*	74*	42*
C=CCOc1ccc(C=CC(=O)c2c(O)c(OC)c(OC)c(OC)c2OC)cc1	nt	nt	2	nt	nt	59*	72*	56*
COc1ccccc1NC(=O)C(C)OC(=O)C1CCC(C(C)(C)C)CC1 (centres undefined)	nt	1	-1	4	-2	-17	nt	nt
CC(C)c1nnc(NC(=O)CCS(=O)(=O)c2nc(-c3cccs3)cc(C(F)(F)F)n2)s1	-1	-2	8	5	-1	37*	76*	89*
Cc1nc([N+](=O)[O-])c(Br)n1CC(=O)c1ccc(Cl)cc1	-1	-1	7	10	0	27*	31*	26*
COc1ccc(CCNC(=O)CC(=O)NCCc2ccc(OC)cc2)cc1	2	-4	1	9	-11	-9	nt	nt
Cc1cccc2cc(/C=C/C(=O)c3ccco3)c(Cl)nc12	28	-1	6	5	-4	42*	73*	63*
C#CCOCCOCCOCCNc1nc(N2CCN(C(=O)CCCCCCCCCCNC(=O)[C@H](CCC(=O)O)n3cc(CCCCCN)nn3)CC2)nc(N2CCN(C(=O)CCCCCCCCCCNC(=O)[C@@H]([C@H](C)O)n3cc(C)nn3)CC2)n1	nt	-1	nt	1	-3	27*	7	1
CCCNC(=O)C1(C)CCN(C(=O)c2ccc3snnc3c2)C1 (centres undefined)	nt	nt	1	nt	nt	6	nt	nt
Cc1ccc(-c2c[n+](CC(=O)Nc3nc(-c4ccc(F)cc4)cs3)c3n2CCC3)cc1	-75	5	0	-8	-3	25*	15	8
CCN(CC)CC(C)(C)C(=O)/C=C/c1ccc(/C=C/C(=O)C(C)(C)CN(CC)CC)cc1	nt	nt	13	nt	nt	95*	101*	107*
Cc1[nH]c(C)c(C(=O)/C=C/c2ccc([N+](=O)[O-])cc2)c1C	-7	-5	2	38	-15	25*	39*	44*
CC(=O)Oc1ccc(C23c4ccccc4C2(OC(C)=O)c2cc(OC(C)=O)ccc23)cc1 (centres undefined)	nt	nt	1	nt	nt	99*	102*	53*
COc1cccc(NC(=S)NC2CC(C)CC(C)(C)C2)c1 (centres undefined)	nt	nt	-5	nt	nt	-7	nt	nt
CN(C)CCNC(=O)/C(=C/c1ccc(-c2ccc(Cl)cc2Cl)o1)NC(=O)c1ccccc1	-66	3	-4	-29	-7	35*	7	12
CCn1c(-c2sc(-c3ccccc3)nc2C)n[nH]c1=S	2	-2	-3	-2	38	-10	nt	nt
Cc1ccn(-c2ccc(NC(=O)c3cccs3)cc2)n1	-6	-2	3	4	-10	-11	nt	nt
Cc1[nH]nc(-c2cccnc2)c1N=NN(C)C	nt	nt	2	nt	nt	62*	73*	79*
COc1cc(C(=O)N2CCNCC2)cc(OC)c1OC	-19	-6	-2	-3	-1	-2	nt	nt
CCOC(=O)Nc1ccc2c(c1)N(C(=O)CCN1CCOCC1)c1ccccc1S2=O (centres undefined)	-1	1	7	-1	0	27*	6	42*
Cn1cc(CN(CCCN2CCOCC2)C(=S)Nc2cccc(Cl)c2)c2ccccc21	-14	-3	0	-9	-5	25*	11	-1
COC1=CC(=O)C(OC)=C(OC)C1=O	nt	nt	3	nt	nt	26*	52*	73*
SMILES	NS3 helicase inh	A3A deaminase	PRMT1 FP inh	HCV core dimer	APOBEC3G inh	ABHD5-PLIN5 inh	ABHD5-PLIN5 conf	HNF4 counter
Cc1ccc(S(=O)(=O)Nc2cc(C(=O)N3CCOCC3)ccc2N2CCCCC2)cc1	8	1	-1	-3	2	-3	nt	nt
O=C(NC1(O)C(=O)c2ccccc2C1=O)c1ccc(C(F)(F)F)cc1	-1	3	2	-22	9	28*	54*	64*
Cc1ccc(SCCN2CCC(O)CCC2=O)cc1 (centres undefined)	8	-7	0	-3	-12	-1	nt	nt
CCCS(=O)(=O)NC(=O)C1(C)CCN(C(=O)c2snnc2C)C1 (centres undefined)	nt	nt	-1	nt	nt	0	nt	nt
COC(=O)[C@]12C[C@H](CC(=O)N3CCN(C(=O)C4CC4)CC3)C(=O)N(Cc3cccc4ccccc34)C1=C[C@H](C(C)C)O[C@@H]2C1CC1	nt	nt	1	nt	nt	nt	nt	nt
O=C(c1ccccc1)C(Nc1cccc([N+](=O)[O-])c1)c1ccccc1 (centres undefined)	nt	nt	-1	nt	nt	4	nt	nt
Oc1cccc(Nc2nc(N3CCOCC3)nc(N3CCOCC3)n2)c1	9	-4	1	nt	-6	25*	9	15*
CSCCNC(=O)C1(C)CCN1C(=O)CCc1ccccc1 (centres undefined)	nt	nt	1	nt	nt	-8	nt	nt
CC1(C)CC(=O)C(=Cc2cn(CCC#N)nc2-c2ccc(F)cc2)C(=O)C1	11	1	-1	-5	1	23*	45*	38*
N#Cc1ccc(C(=O)OCC(=O)NC(=O)NCc2ccccc2)cc1	nt	-5	-1	nt	-2	2	nt	nt
O=C(CN1C(=O)/C(=C\c2cccc(Br)c2)Oc2ccccc21)NCCCN1CCOCC1	-36	-3	-2	-4	-4	29*	17	5
O=C(Nc1ccccc1)OCCN1CCCC12CCC(c1ccccc1)CC2 (centres undefined)	nt	nt	4	nt	nt	nt	nt	nt
O=C(O)CCc1ccc(-c2cccs2)n1CCC(=O)O	13	28	16	-13	12	8	nt	nt
COc1ccccc1NC(=O)C(=O)NNC(=O)c1ccco1	-3	-1	2	-6	-4	0	nt	nt
CC(=O)c1cccc(-n2c(CCC(=O)O)ccc2-c2ccccc2)c1	6	-2	16	8	0	-1	nt	nt
COc1ccc(C(C[N+](=O)[O-])c2c(C)cc3ccccn23)c(OC)c1 (centres undefined)	15	5	4	10	-7	30*	45*	29*
CCOC(=O)[C@@H]1[C@H]2COc3ccccc3[C@@H]2N2C(=O)N(c3ccc(OC)cc3)C(=O)[C@]12C	nt	2	-1	-2	-1	-3	nt	nt
